ChEMBL document CHEMBL4706762, “Massively Parallel Optimization of the Linker Domain in Small Molecule Dimers Targeting a Toxic r(CUG) Repeat Expansion” (ACS Med Chem Lett, 2021)
Active and inactive are the calls of the source. The calls are words filed in the database; no cut-off is given here.

Tests used:
[1] = Cytotoxicity against DM1-patient derived myotubes assessed as change in cellular morphology at 5 uM measured after 48 hrs; settings: human, myotube
Procedure, shortened: (§1)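 Cell morphology of DM1 patient-derived myotubes inspected during 48 h splicing treatment at 5 μM; agents altering morphology were re-tested at 1 μM.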

[2] = Drug localization in nucleus of DM1-patient derived myotubes at 5 uM measured after 24 hrs by live-cell fluorescence microscopy; format: ADME, subcellular; settings: human, myotube
Procedure, shortened: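 DM1 patient myotubes bearing 1300 r(CUG) repeats given 5 μM agent; subcellular localization followed via intrinsic fluorescence of the H RNA-binding modules.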

[3] = system: Myotube; test: Effect on MBNL1 exon 5 splicing in wild type human myotubes at 0.04 to 1 uM measured after 48 hrs by RT-qPCR analysis; format: functional; settings: dose 0.04-1 µM
[4] = system: Myotube; test: Effect on DMPK transcription in DM1-patient derived myotubes at 0.04 to 1 uM measured after 48 hrs by RT-qPCR analysis; format: functional; settings: Homo sapiens, dose 0.04-1 µM
Procedure, shortened: (§2)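 Transcript levels, either DMPK or r(CUG) repeat-containing mRNAs, quantified by RT-qPCR in treated DM1 myotubes; n = 6, one-way ANOVA.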

[5] = system: r(CUG) repeat expansion; test: Binding affinity to r(CUG)exp RNA repeat in DM1-patient derived myotubes assessed as reduction in number of r(CUG)exp-MBNL1 foci at 1 uM measured after 48 hrs by RNA fluorescence in situ hybridization assay; design: scale not given: the % may be the effect or the level left; settings: Homo sapiens, Myotube
Procedure, shortened: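 Nuclear foci counted in DM1 myotubes by confocal imaging: MBNL1 by immunofluorescence, r(CUG)exp by RNA FISH. Foci per nucleus from 40 nuclei per replicate, n = 3; Student's t-test.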

[6] = system: Myotube; test: Effect on alternative splicing of MAP4K4 exon 22a in DM1-patient derived myotubes at 0.04 to 1 uM measured after 48 hrs by RT-qPCR analysis; format: functional; settings: Homo sapiens, dose 0.04-1 µM
[7] = system: r(CUG) repeat expansion; test: Binding affinity to r(CUG)exp RNA repeat in DM1-patient derived myotubes assessed as improvement in MBNL1 exon 5 splicing defect at 0.2 uM measured after 48 hrs by RT-qPCR analysis relative to control; settings: Homo sapiens, Myotube
Procedure, shortened: (§3)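 DM1 patient-derived myotubes (1300 r(CUG) repeats) treated 48 h, then MBNL1 exon 5 splicing rescue measured. Single-dose screens at 5 μM or 1 μM, where 1 μM was used if 5 μM altered morphology, n = 3. Dose–response also run, n = 6. SD shown; one-way ANOVA.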

[8] = Cytotoxicity against DM1-patient derived myotubes assessed as change in cellular morphology at 1 uM measured after 48 hrs; settings: human, myotube; procedure, shortened: as §1
[9] = biological target: r(CUG) repeat expansion; test: Binding affinity to 5'-biotinylated r(CUG)12 RNA repeat (unknown origin) assessed as disruption of r(CUG)12-His-tagged MBNL1 complex formation preincubated for 15 mins followed by MBNL1 addition and measured after 15 mins by TR-FRET assay; format: nucleic-acid assay
[10] = system: r(CUG) repeat expansion; test: Binding affinity to r(CUG)exp RNA repeat in DM1-patient derived myotubes assessed as improvement in MBNL1 exon 5 splicing defect at 1 uM measured after 48 hrs by RT-qPCR analysis relative to control; settings: Homo sapiens, Myotube; procedure, shortened: as §3
[11] = system: Nucleic Acid; test: Binding affinity to r(CG)8 RNA repeat (unknown origin) measured after 10 mins by fluorescence assay; format: nucleic-acid assay
[12] = biological target: r(CUG) repeat expansion; test: Binding affinity to r(CUG)12 RNA repeat (unknown origin) measured after 10 mins by fluorescence assay; format: nucleic-acid assay
[13] = system: r(CUG) repeat expansion; test: Binding affinity to r(CUG)exp RNA repeat in DM1-patient derived myotubes assessed as improvement in MBNL1 exon 5 splicing defect measured after 48 hrs by RT-qPCR analysis; format: tissue-based; settings: Homo sapiens, Myotube, dose 0.04-1 µM
[14] = system: r(CUG) repeat expansion; test: Binding affinity to r(CUG)exp RNA repeat in DM1-patient derived myotubes assessed as improvement in MBNL1 exon 5 splicing defect at 0.04 to 1 uM measured after 48 hrs by RT-qPCR analysis relative to control; format: tissue-based; settings: Homo sapiens, Myotube, dose 0.04-1 µM
Procedure, shortened: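 Dose–response for MBNL1 exon 5 splicing rescue in DM1 patient myotubes (1300 r(CUG) repeats) after 48 h treatment; n = 6, SD, one-way ANOVA.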

[15] = system: r(CUG) repeat expansion; test: Binding affinity to [5'-32P]-r(CUG)10 RNA (unknown origin) assessed as induction of RNA cleavage at 5 uM measured after 24 hrs by gel electrophoresis method relative to control; format: nucleic-acid assay
Procedure, shortened: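 5′-radiolabeled r(CUG)10 incubated with agent; cleavage fragments resolved by gel electrophoresis; n = 3, one-way ANOVA.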

[16] = system: r(CUG) repeat expansion; test: Binding affinity to MAP3K4 r(CUG)11 RNA repeat in DM1 patient-derived myotubes at 1 uM measured after 48 hrs by RT-qPCR analysis; format: tissue-based; settings: Homo sapiens, Myotube; procedure, shortened: as §2
[17] = Reduction in DMPK transcription in DM1-patient derived myotubes at 0.04 to 1 uM measured after 48 hrs by RT-qPCR analysis; format: functional, Homo sapiens, Myotube; design: scale not given: the % may be the effect or the level left; settings: dose 0.04-1 µM; procedure, shortened: as §2
[18] = system: r(CUG) repeat expansion; test: Binding affinity to LRP8 r(CUG)11 RNA repeat repeat in DM1 patient-derived myotubes at 1 uM measured after 48 hrs by RT-qPCR analysis; settings: Homo sapiens, Myotube; procedure, shortened: as §2
[19] = system: r(CUG) repeat expansion; test: Binding affinity to SORCS2 r(CUG)7 RNA repeat in DM1 patient-derived myotubes at 1 uM measured after 48 hrs by RT-qPCR analysis; settings: Homo sapiens, Myotube; procedure, shortened: as §2
[20] = system: r(CUG) repeat expansion; test: Binding affinity to wild-type DMPK r(CUG)20 RNA repeat in DM1 patient-derived myotubes at 1 uM measured after 48 hrs by RT-qPCR analysis; settings: Homo sapiens, Myotube; procedure, shortened: as §2
[21] = system: r(CUG) repeat expansion; test: Binding affinity to SCUBE2 r(CUG)7 RNA repeat in DM1 patient-derived myotubes at 1 uM measured after 48 hrs by RT-qPCR analysis; settings: Homo sapiens, Myotube; procedure, shortened: as §2
[22] = system: Myotube; test: Effect on DMPK transcription in wild type human myotubes at 0.04 to 1 uM measured after 48 hrs by RT-qPCR analysis; format: functional; settings: dose 0.04-1 µM
[23] = system: r(CUG) repeat expansion; test: Binding affinity to CASK r(CUG)16 RNA repeat in DM1 patient-derived myotubes at 1 uM measured after 48 hrs by RT-qPCR analysis; settings: Homo sapiens, Myotube; procedure, shortened: as §2

SMILES: CCCN(CC(=O)N(CCCNC(=O)CCCOc1cccc(-c2nc3ccc(-c4nc5cc(N6CCN(C)CC6)ccc5[nH]4)cc3[nH]2)c1)CC(N)=O)C(=O)CN(CCO)C(=O)CN(CCN)C(=O)CN(CCN1CCOCC1)C(=O)CCCOc1cccc(-c2nc3ccc(-c4nc5cc(N6CCN(C)CC6)ccc5[nH]4)cc3[nH]2)c1
- Activity [1]: Non-Toxic
- Drug uptake [2]: Active

SMILES: CNCCCCN(CC(=O)N(CCC(=O)N1CCCC1)CC(=O)N(CCCNC(=O)CCCOc1cccc(-c2nc3ccc(-c4nc5cc(N6CCN(C)CC6)ccc5[nH]4)cc3[nH]2)c1)CC(N)=O)C(=O)CN(CCO)C(=O)CN(CCC(=O)N1CCCC1)C(=O)CCCOc1cccc(-c2nc3ccc(-c4nc5cc(N6CCN(C)CC6)ccc5[nH]4)cc3[nH]2)c1
- Activity [1]: Non-Toxic
- Drug uptake [2]: Active

SMILES: CNCCCCN(CC(=O)N(CCN)CC(=O)N(CCCNC(=O)CCCOc1cccc(-c2nc3ccc(-c4nc5cc(N6CCN(C)CC6)ccc5[nH]4)cc3[nH]2)c1)CC(N)=O)C(=O)CN(C)C(=O)CN(CCCn1ccnc1)C(=O)CCCOc1cccc(-c2nc3ccc(-c4nc5cc(N6CCN(C)CC6)ccc5[nH]4)cc3[nH]2)c1
- Activity [3]: inactive
- Activity [4]: inactive
- Activity [5]: 20%
- Activity [6]: inactive
- Activity [7]: 7%
- Activity [8]: Non-Toxic
- IC50 [9]: 2800 nM
- Activity [10]: Active
- Activity [1]: Toxic
- Activity [11]: inactive
- Drug uptake [2]: Active
- EC50 [12]: 106 nM
- Activity [13]: Dose-dependent effect

SMILES: CCCN(CC(=O)N(CCCCNC)CC(=O)N(C)CC(=O)N(CCCNC(=O)CCCOc1cccc(-c2nc3ccc(-c4nc5cc(N6CCN(C)CC6)ccc5[nH]4)cc3[nH]2)c1)CC(N)=O)C(=O)CN(CCO)C(=O)CCCOc1cccc(-c2nc3ccc(-c4nc5cc(N6CCN(C)CC6)ccc5[nH]4)cc3[nH]2)c1
- Activity [1]: Non-Toxic
- Drug uptake [2]: Active

SMILES: CNCCCCN(CC(=O)N(CCN)CC(=O)N(CCCNC(=O)CCCOc1cccc(-c2nc3ccc(-c4nc5cc(N6CCN(C)CC6)ccc5[nH]4)cc3[nH]2)c1)CC(=O)NCCCCCC(=O)NCCCCNCCCNC(=O)c1csc(-c2csc(CCNC(=O)[C@@H](NC(=O)[C@@H](C)[C@H](O)[C@@H](C)NC(=O)[C@@H](NC(=O)c3nc([C@H](CC(N)=O)NC[C@H](N)C(N)=O)nc(N)c3C)[C@@H](O[C@@H]3O[C@@H](CO)[C@@H](O)[C@H](O)[C@@H]3O[C@@H]3O[C@H](CO)[C@@H](O)[C@H](OC(N)=O)[C@@H]3O)c3cnc[nH]3)[C@@H](C)O)n2)n1)C(=O)CN(C)C(=O)CN(CCCn1ccnc1)C(=O)CCCOc1cccc(-c2nc3ccc(-c4nc5cc(N6CCN(C)CC6)ccc5[nH]4)cc3[nH]2)c1
- Activity [14]: 30%
- Activity [15]: > 70%
- Activity [16]: inactive
- Activity [3]: inactive
- Activity [17]: 35%
- Activity [18]: inactive
- Activity [19]: inactive
- Activity [5]: 30%
- Activity [6]: inactive
- Activity [20]: inactive
- Activity [21]: inactive
- Activity [11]: inactive
- Activity [22]: inactive
- EC50 [12]: 120 nM
- Activity [23]: inactive

SMILES: CNCCCCN(CC(=O)N(CC(=O)N(CCCNC(=O)CCCOc1cccc(-c2nc3ccc(-c4nc5cc(N6CCN(C)CC6)ccc5[nH]4)cc3[nH]2)c1)CC(N)=O)C1CC1)C(=O)CN(CCOC)C(=O)CN(CCO)C(=O)CCCOc1cccc(-c2nc3ccc(-c4nc5cc(N6CCN(C)CC6)ccc5[nH]4)cc3[nH]2)c1
- Activity [1]: Non-Toxic
- Drug uptake [2]: Active

SMILES: CNCCCCN(CC(=O)N(CCCNC(=O)CCCOc1cccc(-c2nc3ccc(-c4nc5cc(N6CCN(C)CC6)ccc5[nH]4)cc3[nH]2)c1)CC(N)=O)C(=O)CN(CCCCNC)C(=O)CN(CCO)C(=O)CN(Cc1cccnc1)C(=O)CCCOc1cccc(-c2nc3ccc(-c4nc5cc(N6CCN(C)CC6)ccc5[nH]4)cc3[nH]2)c1
- Activity [1]: Non-Toxic
- Drug uptake [2]: Active
